Source: PubChem
Sampled rows, rich in hits. Any-hit rate of the full collection: about 3%.
MC4R antagonist – blocks human MC4R cAMP signaling; P32245; MC4R-expressing cells, MTII-stimulated cAMP, LANCE TR-FRET; inhibition, % at 6.5 µM; 0.48% of 360,000 active;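 active means inhibition above its plate's cutoff, the mean of tested wells on that plate plus 3 SD, cut at about 29% in these data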
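Material – human MC4R-expressing U2OS cells · Repeats – no replicates · Detection – TR-FRET with Eu-cAMP and labeled anti-cAMP, 671 nm · Times – compound 30 min, challenge 1 h, detection 1 h · Compound – single nominal compound dose of 6.5 µM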
B2AR ag – agonists of human beta-2 adrenergic receptor inducing internalization. Am2.2-beta2AR cells, FAP receptor internalization, flow cytometry. P07550. 0.43% of 340,000 active. response, % (test concentration not listed);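 active means response above a set limit, near 3 SD of response in nonfluorescent compounds, cut at about 42% in these data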
PfG6PD inh – PfG6PD (Plasmodium falciparum) enzyme inhibition. PfGluPho enzyme, NADPH resazurin-diaphorase fluorescence. inhibition, % at 20 µM. 0.78% of 350,000 active;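 active means inhibition reaching at least a set limit at 20 µM in the primary screen, cut at about 59% in these data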
ABHD5 PLIN5 PPI – ABHD5-PLIN5 protein interaction inhibition; AID 602281; Split G. princeps luciferase complementation, luminescence, 4 h; Q00G26+Q8WTS1; 0.78% of 360,000 active; inhibition, % at 4 µM;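 active means inhibition above the mean inhibition across every tested compound plus 3 SD, cut at about 22% in these data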
Target sequence (Q00G26 whole entry, looked up): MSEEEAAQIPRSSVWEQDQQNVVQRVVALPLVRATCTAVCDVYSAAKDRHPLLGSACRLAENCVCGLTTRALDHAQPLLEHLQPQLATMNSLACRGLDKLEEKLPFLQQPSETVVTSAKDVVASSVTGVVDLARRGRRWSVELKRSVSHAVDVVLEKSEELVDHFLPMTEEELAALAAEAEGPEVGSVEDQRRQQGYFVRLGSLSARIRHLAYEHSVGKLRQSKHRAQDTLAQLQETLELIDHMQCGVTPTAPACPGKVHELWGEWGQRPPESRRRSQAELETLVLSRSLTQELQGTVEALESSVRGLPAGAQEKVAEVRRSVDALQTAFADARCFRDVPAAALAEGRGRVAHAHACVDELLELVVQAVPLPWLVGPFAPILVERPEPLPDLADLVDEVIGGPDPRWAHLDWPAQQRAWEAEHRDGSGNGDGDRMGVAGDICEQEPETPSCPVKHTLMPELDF
Target sequence (Q8WTS1 whole entry, looked up): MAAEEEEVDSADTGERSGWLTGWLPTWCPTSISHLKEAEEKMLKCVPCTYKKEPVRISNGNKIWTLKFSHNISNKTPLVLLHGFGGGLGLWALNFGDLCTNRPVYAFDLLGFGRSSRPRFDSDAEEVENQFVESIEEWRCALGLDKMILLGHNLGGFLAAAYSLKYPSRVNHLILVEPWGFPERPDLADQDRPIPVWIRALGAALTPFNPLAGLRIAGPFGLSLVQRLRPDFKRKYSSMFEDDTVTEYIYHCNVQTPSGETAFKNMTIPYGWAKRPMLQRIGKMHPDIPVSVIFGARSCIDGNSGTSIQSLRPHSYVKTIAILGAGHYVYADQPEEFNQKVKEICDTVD
MC4R ag barr – human MC4R agonism via beta-arrestin; P32245; U2OS MC4R beta-arrestin complementation, luminescence; percent of melanotan II response, DMSO zero; activation, % at 8.9 µM; 0.98% of 360,000 active;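 active means activation above a per-plate cutoff, the mean activation of sample wells on that plate plus 3 SD, cut at about 8% in these data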
Beta2AR ag CP1 – activates human beta-2 adrenergic receptor; Am2.2-beta2AR cells, FAP surface receptor, flow cytometry; active compounds read low; 25% of 1,100 active; shares compounds with B2AR ag; percent response (surface receptor), % at 10 µM;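 active means surface receptor percent response at or below 58%, roughly 3 SD from nonfluorescent compounds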
FAP fluor counter – fluorescence artifact in beta-2AR agonist FAP counterscreen | shares compounds with B2AR ag | Am2.2 cells, FAP fluorogen flow cytometry; active compounds read low | calls only at 10 µM | 1,100 tested, under 10 active | AID 588765;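 active means percent response below a set limit in fluorescence channel 1 and below 50% in channel 8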
Each line names hits and unclear results; the compound was inactive in the other large screens (follow-up assays come after a bar, where shown); ! = not confirmed by another sample.

CCCCN(CCCC)c1nc2ccccc2nc1NS(=O)(=O)c1ccc(NC(C)=O)cc1	B2AR ag 118.7 | Beta2AR ag CP1 27.6 | FAP fluor counter inactive
Cc1ccc(NC(=O)N2C3CCCC2CC(NC(=O)C(C)(C)C)C3)cc1 (centres undefined)	none
COc1ccc(CN(C)Cc2c(O)ccc3cc(Br)ccc23)cc1OC	B2AR ag 42.8 | Beta2AR ag CP1 inactive | FAP fluor counter inactive
COc1ccccc1NS(=O)(=O)c1cccc(NC(=O)c2nc3nc(C)cc(C)n3n2)c1	none | Beta2AR ag CP1 inactive | FAP fluor counter inactive
COC(=O)c1sc(NC(=O)c2ccncc2)nc1C	none
COC(=O)c1cc(NC(=O)Cn2c(=O)oc3ccccc32)cc(C(=O)OC)c1	B2AR ag 70.6 | Beta2AR ag CP1 inactive | FAP fluor counter inactive
CCCNC(=O)C1(C)CCN(Cc2ccc(-c3ccccc3)o2)C1 (centres undefined)	none (no result: B2AR ag, PfG6PD inh)
O=C(NCCCN1CCN(CCCNC(=O)c2ccc(F)cc2)CC1)c1ccc(F)cc1	none | Beta2AR ag CP1 inactive | FAP fluor counter inactive
COc1ccc(N(C(=O)c2cccc([N+](=O)[O-])c2)S(=O)(=O)c2ccc3c(c2)n(C)c(=O)n3C)cc1	B2AR ag 54.3 | Beta2AR ag CP1 inactive | FAP fluor counter inactive
COc1cc(CC(NC(C)=O)C(=O)NC2CCN(C(=O)Nc3ccc(C)cc3)CC2)cc(OC)c1 (centres undefined)	none
CC(NC(=O)c1ccc(Cl)c(S(=O)(=O)NC2CC2)c1)c1ccco1 (centres undefined)	none (no result: B2AR ag)
COc1ccc(-n2nc3c(N4CCC(C(=O)NCc5cccc(C)c5)CC4)nnc(C)c3c2C)cc1	B2AR ag 92.4 | Beta2AR ag CP1 27.2 | FAP fluor counter inactive
CCCc1nc2oc3c(NCC(C)O)ncnc3c2c2c1CCCC2 (centres undefined)	none | Beta2AR ag CP1 inactive | FAP fluor counter inactive
CN[C@H]1CC[C@@H](c2ccc(Cl)c(Cl)c2)c2ccccc21	B2AR ag 50.3! | Beta2AR ag CP1 inactive | FAP fluor counter inactive
CCC(C)NC(=O)C1(O)c2cc(Br)ccc2NC(=O)N1c1cccc(OC)c1 (centres undefined)	none
CC(NC(=O)Cc1ccccc1)C(=O)O (centres undefined)	none
COc1cc(/C=N/NC(=O)COc2ccc([N+](=O)[O-])cc2)ccc1OCC(=O)N1CCOCC1	none
C#CCOCCOCCOCCNc1nc(N2CCN(C(=O)[C@H]([C@@H](C)CC)n3cc(CCCCN)nn3)CC2)nc(N2CCN(C(=O)[C@H](CCCCN)n3cc(CCCC)nn3)CC2)n1	none
COc1cccc(Nc2nc(-c3sc(N)nc3C)cs2)c1	none
O=C(Cc1c[nH]c2ccccc12)NCC(=O)Nc1ccc(F)c(F)c1F	none
Oc1ccc(C[C@@H]2CNCCN2CCc2cc(C(F)(F)F)cc(C(F)(F)F)c2)cc1	B2AR ag 79.7 | Beta2AR ag CP1 inactive | FAP fluor counter inactive
COc1ccc(/C=C2\SC(N)=NC2=O)cc1	none
C=CCn1c(CCNC(=O)c2cccs2)nnc1SCC(=O)Nc1cccc(Cl)c1C	B2AR ag 60.3 | Beta2AR ag CP1 inactive | FAP fluor counter inactive
CCC1CCCCN1CCCNC(=O)Cn1cnc2sc(C)c(S(=O)(=O)N3CC(C)CC(C)C3)c2c1=O (centres undefined)	B2AR ag 58.9 | Beta2AR ag CP1 inactive | FAP fluor counter inactive
OC(c1cc(C(F)(F)F)nc2c(C(F)(F)F)cccc12)C1CCCCN1 (centres undefined)	none | Beta2AR ag CP1 inactive | FAP fluor counter inactive
CCCCOC(=O)Cn1c(=O)n(CC(=O)OCCCC)c2ccccc21	none
Cn1c(SCC(=O)N/N=C/C=C/c2ccco2)nc2ccccc21	none | Beta2AR ag CP1 inactive | FAP fluor counter inactive
CN(C)CCCN(C(=O)CCc1ccccc1)c1nc2c(F)cccc2s1	none
CC1(C(=O)NCc2ccc(C(F)(F)F)cc2)CCN1Cc1c(F)cccc1F (centres undefined)	none (no result: B2AR ag, PfG6PD inh)
CC(=O)c1ccc(N2CCN(C(=S)Nc3ccc(Cl)c(Cl)c3)CC2)cc1	none
COc1ccc(S(=O)(=O)NCC(=O)NCc2cc(=O)n(C)c(=O)n2C)cc1C	none
C=CCn1c(CCNC(=O)c2cccs2)nnc1SCC(=O)c1ccc(Cl)cc1	B2AR ag 90.1 | Beta2AR ag CP1 31.1 | FAP fluor counter inactive
Cc1ccc(CN(C)c2nc(-c3cccnc3)nc3ccccc23)o1	B2AR ag 44.8 | Beta2AR ag CP1 inactive | FAP fluor counter inactive
Cc1ccc(NC(=O)c2ncn(CCCNCCCc3ccccc3)n2)cc1C	B2AR ag 42.0 | Beta2AR ag CP1 inactive | FAP fluor counter inactive
Cc1cccc(-n2c(SCC(=O)N(C)C3CCS(=O)(=O)C3)nc3ccccc3c2=O)c1C (centres undefined)	none
O=C(COc1ccc(S(=O)(=O)N2CCCCC2)cc1)Nc1ccccc1F	none | Beta2AR ag CP1 inactive | FAP fluor counter inactive
COc1ccc(OC)c(S(=O)(=O)N(C)CC(=O)N2CCN(c3cccc(Cl)c3)CC2)c1	none | Beta2AR ag CP1 inactive | FAP fluor counter inactive
O=C(Nc1ccc(Br)cc1)c1cccc(S(=O)(=O)Nc2cnc3ccccc3c2)c1	B2AR ag 46.6 | Beta2AR ag CP1 inactive | FAP fluor counter inactive
Oc1ccc(C[C@H]2CNCCN2CC2(c3ccccc3)CC2)cc1	none
CSc1cccc(NC(=O)CN(c2cccc(C)c2)S(C)(=O)=O)c1	none
C=CCn1c(CCNC(=O)c2cccs2)nnc1SCC(=O)c1cccc([N+](=O)[O-])c1	B2AR ag 106.5 | Beta2AR ag CP1 9.3 | FAP fluor counter inactive
CC(C)Oc1cccc(NC(=O)C2(C)CCCN2C(=O)C(C)C)c1 (centres undefined)	none (no result: B2AR ag, PfG6PD inh)
Cc1cc(N2CCN(C(c3ccnc4ccccc34)c3nnnn3-c3c(C)cccc3C)CC2)c2ccccc2n1 (centres undefined)	none (no result: MC4R antagonist, B2AR ag, PfG6PD inh, MC4R ag barr)
Cn1nnnc1SCC(=O)Nc1nc2c(F)c(F)c(F)cc2s1	none
Cc1c(NC(=S)NC(=O)c2cccc(Cl)c2)c(=O)n(-c2ccccc2)n1C	none
COc1ccc(NS(=O)(=O)c2cc(NC(=O)c3nc4nc(C)cc(C)n4n3)ccc2C)cc1	none | Beta2AR ag CP1 inactive | FAP fluor counter inactive
CN(C)c1ccc(-c2nnn(CC(=O)Nc3ccccc3N3CCOCC3)n2)cc1	none | Beta2AR ag CP1 inactive | FAP fluor counter inactive
CN(C)CCCn1cnc2c(c1=N)C(c1ccccc1)c1ccc3ccccc3c1O2 (centres undefined)	B2AR ag 44.5 | Beta2AR ag CP1 inactive | FAP fluor counter inactive
CCOc1ccc(CNC(=O)C2CCN(c3nnc(C)c4c(C)n(-c5ccc(C)cc5)nc34)CC2)cc1	B2AR ag 54.9 | Beta2AR ag CP1 inactive | FAP fluor counter inactive
COc1cc(OC)c2c(=O)cc(-c3ccccc3)oc2c1	none
COc1ccc(N2CC(C(=O)Nc3nnc(SCC(=O)NCC4CCCO4)s3)CC2=O)cc1 (centres undefined)	none
